Source: article PMC13435124 (The FASEB Journal, 2026)
“Also recorded” adds a separate entry of the source. Where two headings read alike, the source gives them in different places. Marks after values point to notes of the source that are not given here.

Experiments:
BV-2 cells = assay: Cell metabolism, Alamar Blue; assay type: cell-based, mouse; details: 24 h, Alamar Blue (Figure S1B)
In short: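 Cells exposed 24 h to test compound at 500, 250, 100, 50 or 5 μM, DMSO final up to 0.1% v/v. Resazurin 50 μM in PBS added 3 h before the end. Absorbance read at 570 nm with 620 nm reference. Highest nontoxic concentration chosen from metabolic capacity.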

BACE1 = BACE1 (Homo sapiens, UniProt P56817); assay: BACE1 activity assay; assay type: biochemical; details: cell-free, tested at 50, 100 and 250 μM (Table S1)
Sequence of BACE1 (P56817 46-457 limits assumed): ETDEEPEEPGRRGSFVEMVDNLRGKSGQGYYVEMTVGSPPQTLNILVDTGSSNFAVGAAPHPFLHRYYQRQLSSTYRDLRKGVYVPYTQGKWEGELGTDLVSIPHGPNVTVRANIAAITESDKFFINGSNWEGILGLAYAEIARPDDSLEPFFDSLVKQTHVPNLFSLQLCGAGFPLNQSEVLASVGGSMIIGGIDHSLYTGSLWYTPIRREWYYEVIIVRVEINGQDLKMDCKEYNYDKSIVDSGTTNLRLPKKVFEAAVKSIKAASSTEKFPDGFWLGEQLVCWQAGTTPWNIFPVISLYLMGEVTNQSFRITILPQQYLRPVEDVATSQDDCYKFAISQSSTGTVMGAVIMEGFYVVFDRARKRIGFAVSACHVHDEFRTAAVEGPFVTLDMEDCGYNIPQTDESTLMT

APP/PS1 female mice [1] = assay: Behavioral tests in 6-month-old females; assay type: in vivo, mouse; details: intranasal 50 mg/kg, 1 month
[2] = cited from earlier work; for dose-normalized AUC t in plasma: oral
APP/PS1 male mice [3] = assay: Fear conditioning test; assay type: in vivo, mouse; details: 100 mg/kg, 1 month
In short: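 10-month-old males, n = 5 per group, given intranasal PBS or test compound at 100 mg/kg for 1 month. Day 1: paired auditory–shock stimuli, return to cage 1 min after last pair. Day 2: freezing scored 5 min in context A. Day 3: altered context B, freezing scored 3 min, then 3 min with auditory cue.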

APP/PS1 female mice [4] = assay: Brain protein levels of 6-month-old females, western blot; assay type: in vivo, mouse; details: 50 mg/kg, 1 month
In short: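 Females received PBS or test compound at 50 mg/kg (APP/PS1 only) intranasally for 1 month. Brain hAPP, BACE1, iNOS, pro-IL-1β, HMOX1 and p44/42 MAPK assessed by western blot, with milk or BSA (phospho) blocking 1 h RT. Mean ± SEM of five animals; one-way ANOVA with Dunnett's or Tukey's test, p < 0.05.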

WT female mice = assay: Safety: histopathology and serum biochemistry after 1 month intranasal dosing; assay type: in vivo, mouse; details: intranasal 100 mg/kg
In short: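 11-month-old WT females given intranasal PBS or test compound at 100 mg/kg for 1 month. Histopathology of heart, hippocampus, lung, liver and kidney. Serum GOT, GGT, ALP, albumin, creatinine and urea reported as mg/dL or IU/L.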

[5] = Pharmacokinetics after intranasal administration; assay type: in vivo, mouse; details: for Kp: B6C3F1, mouse, inhaled or intranasal, 100 mg/kg; for AUC t / AUCinf: WT mice
In short: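 WT B6C3F1 mice (25–30 g), acclimatised ≥7 days with food and water ad libitum, given test compound intranasally at 100 mg/kg. Plasma, brain and lung sampled at 5, 15, 30, 60, 120 and 180 min; n = 4. AUCt and AUCinf derived from concentration–time profiles.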

[6] = test system: AKT/GSK3β signaling in N2a-APPswe cells; assay: AKT and GSK3β phosphorylation, western blot; assay type: cell-based, mouse; details: 250 μM, 30 min
In short: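 Murine N2a-APPswe cells exposed to test compound at 250 μM for 5, 15 or 30 min; basal pAKT in untreated N2a-wt and N2a-APPswe read at 30 min. Protein by BCA; lysates denatured 5 min at 95°C. Membranes blocked 1 h RT in 5% BSA for phospho-proteins, primaries 1:1000 overnight at 4°C, HRP secondaries 1 h RT.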

APP/PS1 male mice [7] = assay: Novel object recognition test; assay type: in vivo, mouse; details: APP/PS1 males, 100 mg/kg, 1 month
In short: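 Behavioural testing in 10-month-old APP/PS1 and WT littermate males, randomised n = 5 per group. Intranasal PBS or test compound at 100 mg/kg for 1 month. Distance travelled also recorded.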

WT and APP/PS1 male mice = assay: Hippocampal gene expression, real-time RT-PCR; assay type: in vivo, mouse
In short: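 Hippocampi of 11-month-old WT and APP/PS1 males after 1 month of intranasal PBS or test compound at 100 mg/kg. hAPP, Bace1, Il-1β, Iba1, Trem2, Hmox1, Ppargc1α and Bdnf mRNA measured by real-time RT-PCR.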

N2a-APPswe cells = assay: Nrf2-dependent gene expression; assay type: cell-based, mouse
[8] = test system: Nrf2 activation in KeratinoSens cells; assay: KeratinoSens reporter gene assay; assay type: cell-based; details: 6 h; Iso 250 μM, DMF 50 μM
In short: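 KeratinoSens ARE-luciferase cells (passage ≤22) plated at 1.0 × 10^4 per well in triplicate; after 24 h switched to DMEM with 1% FBS, no geneticin. Wortmannin 500 nM added 1 h before test compound at 250 μM; DMF 50 μM as positive control; DMSO ≤0.1%. After 6 h, Alamar Blue (4 h, 37°C), then luciferase read as fold over DMSO. Three independent experiments in triplicate.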

[9] = Blood-brain barrier permeability, PAMPA with 2% porcine polar brain lipid; assay type: in vitro ADME; details: 150 μg/mL, 16 h, cut-off 2.0 × 10^−6 cm s^−1 (Figure S4)
In short: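 PAMPA blood–brain barrier model using membranes with 2% (w/v) porcine polar brain lipid. Permeability given as experimental Papp in cm/s. Mean of three independent experiments, each run in duplicate.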

[10] = APP/PS1 + Iso vs APP/PS1, 100 mg/kg, 1 month
[11] = APP/PS1 males, 100 mg/kg, 1 month
[12] = WT and APP/PS1 males, 100 mg/kg, 1 month, not significant
[13] = N2a-APPswe, 1, 3 and 6 h (Figure S2)

BACE1 activity (BACE1): inhibited
Kp ([5]; brain and plasma): 0.23
Kp ([5]; lung and plasma): 6.73
AUC t ([5]; brain, intranasal 100 mg/kg): 140.87 ^c μg.min/g
AUCinf ([5]; brain, intranasal 100 mg/kg): 142.15 ^c μg.min/g
dose-normalized AUC t in plasma ([5]; intranasal 100 mg/kg, mice): 5.99 µg·min/mL/kg
dose-normalized AUCinf in plasma ([5]; intranasal 100 mg/kg, mice): 6.04 µg·min/mL/kg
AUC t ([5]; lung, intranasal 100 mg/kg): 4030.85 ^c μg.min/g
AUCinf ([5]; lung, intranasal 100 mg/kg): 4091.75 ^c μg.min/g
BBB permeability (PAMPA Papp) [9]: could cross the BBB
Structure (SMILES): CC=Cc1ccc(O)c(OC)c1 [Iso, 2‐methoxy‐4‐(prop‐1‐en‐1‐yl) phenol]
highest nontoxic concentration tested (BV-2 cells): 250 µM
behavior (hot plate, open field, fear conditioning) (APP/PS1 female mice [1]): no relevant behavioral alterations were observed
alpha half-life distribution time ([2]; after intravenous dosing): 7 to 10 min
steady-state apparent volume of distribution ([2]; after intravenous dosing): 11 to 25.2 L/kg
dose-normalized AUCinf in plasma ([2]; intravenous 35 mg/kg, mice): 6.76 µg·min/mL/kg
dose-normalized AUC t in plasma ([2]; first listed of doses 35, 70 and 140 mg/kg, mice): 1.91 µg·min/mL/kg
dose-normalized AUC t in plasma ([2]; second listed of doses 35, 70 and 140 mg/kg, mice): 1.68 µg·min/mL/kg
dose-normalized AUC t in plasma ([2]; third listed of doses 35, 70 and 140 mg/kg, mice): 1.45 µg·min/mL/kg
% of freezing, contextual memory (day 2) (APP/PS1 male mice [3]; APP/PS1 males): clear but not significant increase
associative memory (day 3) (APP/PS1 male mice [3]; males): no differences were detected
decrease in brain p44/42 MAPK phosphorylated levels (APP/PS1 female mice [4]; 6-month-old APP/PS1 females): reverted
increase in brain HMOX1 protein levels (APP/PS1 female mice [4]; 6-month-old APP/PS1 mice, p = 0.068): 1.5 fold
brain APP protein levels (APP/PS1 female mice [4]; 6-month-old mice): not altered
LDL cholesterol (WT female mice; 11-month-old WT females): reduction
hippocampus histopathology (WT female mice; WT females): Increased cell activation
kidney histopathology (WT female mice; WT females): cellular eosinophilia and tubular epithelial hypertrophy
liver histopathology (hepatic steatosis seen in VEH) (WT female mice; WT females): also maintained
serum albumin (WT female mice; WT females): no alterations were detected
serum alkaline phosphatase (ALP) (WT female mice; WT females): no alterations were detected
serum creatinine (WT female mice; WT females): no alterations were detected
serum gamma-glutamyl transferase (GGT) (WT female mice; WT females): no alterations were detected
serum glutamic oxaloacetic transaminase (GOT) (WT female mice; WT females): no alterations were detected
serum urea (WT female mice; WT females): no alterations were detected
heart histopathology (WT female mice; WT females, vs VEH): No histopathological changes were observed
AKT phosphorylated levels [6]: AKT activation
GSK3β phosphorylated (Ser9) levels [6]: GSK3β inactivation
percentage of investigations in the novel object (decreased in APP/PS1 VEH) (APP/PS1 male mice [7]): reverted
recognition index (lowered in APP/PS1 VEH) (APP/PS1 male mice [7]): reversed
decrease in Bdnf gene of APP/PS1 mice (WT and APP/PS1 male mice; [10]): reversed
reduction in Ppargc1α mRNA levels of APP/PS1 mice (WT and APP/PS1 male mice; [10]): reversed
Iba1 expression in hippocampus (WT and APP/PS1 male mice; [11]): increased
h-APP gene expression in hippocampus (WT and APP/PS1 male mice; [11]): not affected
increase in Trem2 gene expression (trend) (WT and APP/PS1 male mice; [11]): 1.6 fold
reduction of Bace1 mRNA levels (WT and APP/PS1 male mice; Iso-treated 11-month-old animals, 100 mg/kg, not significant): ~ 4 fold
Bace1 mRNA levels in hippocampus (WT and APP/PS1 male mice; [12]): clear tendency toward a reduction
Il1β mRNA levels in hippocampus (WT and APP/PS1 male mice; [12]): clear tendency toward a reduction; also recorded: markedly reduced
Trem2 mRNA levels in hippocampus (WT and APP/PS1 male mice; WT males, 100 mg/kg, 1 month): decreased
Hmox1 expression in hippocampus (WT and APP/PS1 male mice; both WT and APP/PS1 males, 100 mg/kg, 1 month): increased
Hmox1 gene expression (reduced in N2a-APPswe) (N2a-APPswe cells; N2a-APPswe, 250 μM, 3 h and 6 h): significantly reverted
Nqo1 gene expression (N2a-APPswe cells; [13]): induced
Sod1 gene expression (N2a-APPswe cells; [13]): induced
Nrf2 activation (luciferase induction) [8]: induced Nrf2 activation
